Assay outcomes (PubChem BioAssay)
Only some compounds are listed: those with a hit (about 2.3% of all), similar ones and a draw of the others.
TRPC4 block: inhibitors of mouse TRPC4 channel, primary screen, Fluo4 calcium, HEK293 TRPC4beta/mu-opioid cells; Short transient receptor potential channel 4 (Mus musculus), Q9QUQ5; DAMGO-evoked Fluo4 calcium flux; active compounds read low; B-score at 10 µM; hit rate 0.39% among 300,000; AID 2247, 2010;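 active = B-score over 3 SD under the library average, no early fluorescence shift, positive overall ratio signal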
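Assay system – HEK293 line stably carrying TRPC4beta and mu-opioid receptor · Doses – single dose · Detection – Fluo4 calcium-dye fluorescence, kinetic read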
TRPC4 agonist: activators of mouse TRPC4 channel, primary screen, Fluo4 calcium, HEK293 TRPC4beta/mu-opioid cells; Short transient receptor potential channel 4 (Mus musculus), Q9QUQ5; Fluo4 calcium fluorescence; active compounds read high; B-score at 10 µM; hit rate 0.49% among 310,000;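 active = B-score above 5 SD of library B-scores, and initial fluorescence ratio not above library mean plus 5 SD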;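 also: positive B-score marks a calcium rise read as TRPC4 activation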
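System – HEK293 cells stably co-expressing mouse TRPC4beta and mu-opioid receptor · Signal – Fluo4 calcium-sensitive dye fluorescence, kinetic, 1 Hz baseline · Benchmarks – buffer (low) and maximal DAMGO (high) · Read-out – B score of integrated fluorescence ratio per well · Incubation – dye loading 45 min room temperature, 110 s kinetic read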
TRPC6 act: mouse TRPC6 channel activators, primary screen, cell-based, HEK293, membrane potential dye | Short transient receptor potential channel 6 (Mus musculus), Q61143 | HEK293-TRPC6 membrane potential dye fluorescence; active compounds read high | B-score at 10 µM | hit rate 0.13% among 310,000;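 active = B-score of the integrated fluorescence ratio above library mean plus 3 SD, and starting fluorescence ratio within library mean plus 5 SD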;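 also: higher score means more depolarization so channel activation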
Target sequence (Q61143 whole entry, looked up): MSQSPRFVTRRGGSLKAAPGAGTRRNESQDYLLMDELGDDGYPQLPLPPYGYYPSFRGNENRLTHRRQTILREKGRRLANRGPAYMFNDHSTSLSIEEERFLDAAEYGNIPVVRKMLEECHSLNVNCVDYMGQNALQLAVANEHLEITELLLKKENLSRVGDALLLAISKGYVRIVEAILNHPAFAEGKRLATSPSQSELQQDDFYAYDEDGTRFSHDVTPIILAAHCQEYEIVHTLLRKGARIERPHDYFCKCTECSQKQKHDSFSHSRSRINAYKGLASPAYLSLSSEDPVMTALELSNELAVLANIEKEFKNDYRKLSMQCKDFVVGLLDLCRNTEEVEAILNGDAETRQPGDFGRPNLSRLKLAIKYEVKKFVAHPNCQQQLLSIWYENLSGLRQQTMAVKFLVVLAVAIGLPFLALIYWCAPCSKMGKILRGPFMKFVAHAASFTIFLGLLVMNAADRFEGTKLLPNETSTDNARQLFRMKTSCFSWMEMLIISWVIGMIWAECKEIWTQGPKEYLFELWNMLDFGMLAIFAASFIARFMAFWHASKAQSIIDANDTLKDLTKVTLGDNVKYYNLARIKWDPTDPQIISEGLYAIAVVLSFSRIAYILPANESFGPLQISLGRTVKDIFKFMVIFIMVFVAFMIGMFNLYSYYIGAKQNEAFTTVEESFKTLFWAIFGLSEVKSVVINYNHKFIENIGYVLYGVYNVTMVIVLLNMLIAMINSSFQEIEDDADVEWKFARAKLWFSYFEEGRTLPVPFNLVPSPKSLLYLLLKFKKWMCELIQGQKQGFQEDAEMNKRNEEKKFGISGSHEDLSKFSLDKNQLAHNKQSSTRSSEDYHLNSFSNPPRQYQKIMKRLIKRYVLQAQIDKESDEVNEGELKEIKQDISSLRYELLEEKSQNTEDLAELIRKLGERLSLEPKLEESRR
TRPC6 inhibitor: mouse TRPC6 channel inhibitors, primary screen, cell-based, HEK293, membrane potential dye | Short transient receptor potential channel 6 (Mus musculus), Q61143 | ACh-evoked depolarization; active compounds read low | B-score at 10 µM | hit rate 1.1% among 310,000 | AID 2553, 2010;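 active = B-score under library mean minus 3 SD, initial fluorescence not abnormally high, positive integrated signal ratio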;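 also: B-score derived from integrated fluorescence ratio over the kinetic read; more negative B-score means stronger inhibition of depolarization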
TRPC4 PAM: positive allosteric modulators of TRPC4, primary screen, cell-based, mouse TRPC4beta, HEK293 mu-opioid, Fluo-4 calcium. Short transient receptor potential channel 4 (Mus musculus), Q9QUQ5. DAMGO EC20, Fluo-4 Ca2+ flux; active compounds read high. B-score at 10 µM. hit rate 0.42% among 310,000. AID 2227, 2009;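 active = B-score of calcium response area above 5 SD of library B-scores, with initial fluorescence ratio within 5 SD of library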
TRPC4 sel inh 2: mouse TRPC4 off-target activity of TRPC6 inhibitors, second screen; shares compounds with TRPC6 inhibitor; inhibition, % at 10 µM; HEK293 TRPC4/MOR, membrane potential dye fluorescence; channel activated by saturating DAMGO dose; hit rate 42% among 920;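 active = compounds whose fluorescence signal differed from control wells by over 3 SD, either direction, in both duplicate plates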
TRPC4 spec: mouse TRPC4 modulation by TRPC6 hits, confirmation, selectivity assay for TRPC6 inhibitor project, cell-based, HEK293 TRPC4/mu-opioid, membrane potential dye. hit rate 61% among 920. membrane potential fluorescence. shares compounds with TRPC6 inhibitor. activity change, negative = inhibition, % at 10 µM;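 active = rise or fall in signal beyond 3 SD of buffer-only wells in both replicate plates, either sign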;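 also: integrated kinetic ratio of fluorescence range over baseline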
HEK293 MPD ctr 2-1: nonspecific membrane potential effects, parental HEK293, confirmation, counter-screen for TRPC6 inhibitor project, cell-based, second counter screen; shares compounds with TRPC6 inhibitor; parental HEK293 membrane potential dye fluorescence; maximal acetylcholine challenge after compound addition; signal change vs control, % at 10 µM; hit rate 31% among 920;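 active = membrane potential signal moving either way by over 3 SD of the maximum-effect control, in both duplicate plates, meaning non-specific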
HEK293 MPD ctr-1: membrane potential modulation in parental HEK293, confirmation, counter-screen for TRPC6 inhibitor project, cell-based; AID 2780, 2010; parental HEK293 membrane potential dye fluorescence; shares compounds with TRPC6 inhibitor; membrane potential signal change, % at 10 µM; hit rate 60% among 920;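 active = membrane potential signal shifting up or down by more than 3 SD of buffer-only wells, on both duplicate plates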
HEK293 MPD ctr-2: parental HEK293 membrane potential modulation, confirmation, counter-screen for TRPC6 modulator project, cell-based; hit rate 51% among 2,400; membrane potential dye fluorescence; shares compounds with TRPC6 inhibitor; membrane potential signal change, % at 10 µM;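 active = membrane potential signal moves up or down beyond 5 SD from buffer-only wells, on both duplicate plates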
HEK293 MPD ctr 2-2: second check of TRPC6 modulator effects in parental HEK293 cells | shares compounds with TRPC6 inhibitor | membrane potential dye fluorescence; after compound, maximal acetylcholine stimulation | inhibition, % at 10 µM | hit rate 14% among 2,400;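 active = membrane potential signal drops by more than 5 SD from the mean control signal, in both duplicate plates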
TRPC4 ctr mod: TRPC4 modulation by TRPC6 hit compounds, confirmation, selectivity assay for TRPC6 modulator project, cell-based, HEK293 TRPC4/mu-opioid, membrane potential dye, mouse | hit rate 69% among 2,400 | shares compounds with TRPC6 inhibitor | membrane potential fluorescence | percent change from control (negative = decrease, positive = increase), % at 10 µM | AID 488927, 2010;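 active = membrane potential signal moved up or down beyond 5 SD of buffer control wells, in both duplicate plates, actives on both sides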
TRPC4/MOR inh 2: second selectivity test of TRPC6 modulators against mouse TRPC4 | shares compounds with TRPC6 inhibitor | HEK293 TRPC4/mu-opioid, membrane potential dye fluorescence; stimulated with maximal-effect DAMGO | inhibition, % at 10 µM | hit rate 55% among 2,400 | AID 488928;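 active = drop in membrane potential signal beyond 5 SD of the control wells in both duplicate plates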;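 also: TRPC4 counter screen for TRPC6 hits run under conditions tuned for TRPC6 not TRPC4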
TRPC6 inh conf: mouse TRPC6 channel inhibitors, confirmation, HEK293 cells, membrane potential dye, duplicate | shares compounds with TRPC6 inhibitor | ACh-evoked depolarization | inhibition, % at 10 µM | hit rate 43% among 3,300;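 active = fluorescence ratio falls more than 5 SD below the full-stimulation control mean, in both duplicate runs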;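 also: integrated fluorescence ratio of peak minus minimum over baseline after agonist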
TRPC6 act confirm: mouse TRPC6 channel activators, confirmation, HEK293 cells, membrane potential dye, duplicate; shares compounds with TRPC6 inhibitor; HEK293-TRPC6 membrane potential dye fluorescence, FDSS; activation, % at 10 µM; hit rate 11% among 2,800; AID 488961, 2010;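 active = ratio signal rise beyond 5 SD above unstimulated control wells' mean, seen in both duplicate runs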
A number is an active result; – = inactive; · = not tested or not shown.

SMILES	TRPC4 block	TRPC4 agonist	TRPC6 act	TRPC6 inhibitor	TRPC4 PAM	HEK293 MPD ctr-2	HEK293 MPD ctr 2-2	TRPC4 ctr mod	TRPC4/MOR inh 2	TRPC6 inh conf	TRPC6 act confirm	others
O=C/C=C/c1c(-c2ccccc2)cc2oc3ccccc3cc1-2	–	–	–	-9.3	–	·	·	·	·	–	–	TRPC4 sel inh 2=–;TRPC4 spec=–;HEK293 MPD ctr 2-1=–;HEK293 MPD ctr-1=–
CC[N+](C)(CC)CC(=O)OCC1C(C)C=C(C)CC1C (stereo unspecified)	–	–	–	-8.4	–	·	·	·	·	–	–	TRPC4 sel inh 2=–;TRPC4 spec=–;HEK293 MPD ctr 2-1=–;HEK293 MPD ctr-1=–
COc1ccc(-c2nc(NCCCN(C)C)c3ccccc3n2)cc1	–	–	–	-6.7	–	·	·	·	·	85%	–	TRPC4 sel inh 2=55%;TRPC4 spec=-32%;HEK293 MPD ctr 2-1=–;HEK293 MPD ctr-1=-387%
CN(C)C(C)(C)/C=C/C(O)(c1ccccc1)c1ccccc1	–	–	–	-8	–	·	·	·	·	54%	–	TRPC4 sel inh 2=–;TRPC4 spec=–;HEK293 MPD ctr 2-1=-7.0%;HEK293 MPD ctr-1=0.3%
COc1ccc(C2C3=C(CC(C)(C)CC3=O)Oc3ncn(Cc4ccco4)c(=N)c32)cc1 (stereo unspecified)	–	–	–	-5.98	–	110.0%	–	–	43.5%	–	·
O=C(CN(C(=O)CNC(=O)c1ccco1)c1cccc(F)c1)NC1CCCCC1	–	–	–	–	–	·	·	·	·	·	·
O=C(O)c1cccc(-c2ccc(/C=N/Nc3ccc([N+](=O)[O-])cc3)o2)c1	–	–	–	–	–	·	·	·	·	·	·
Cn1c(-c2ccccc2)cnc1NCc1cc2c(cc1[N+](=O)[O-])OCO2	–	–	–	-5.59	–	–	–	-23.5%	68.5%	–	–
Cc1ccc(NS(=O)(=O)c2cc([N+](=O)[O-])ccc2NNC(=S)Nc2cccc(Cl)c2)c(C)c1	–	–	–	–	–	·	·	·	·	·	·
O=C(COc1ccccc1)NCCSc1ccccc1	–	–	–	-5.8	–	–	–	8.5%	–	–	·
CCc1cccc(NC(=O)CCNS(=O)(=O)c2ccc3c(c2)oc(=O)n3C)c1	–	–	–	–	–	·	·	·	·	·	·
CC(C)c1nc(SCC(=O)Nc2ccc(C(=O)O)cc2)c2c3c(sc2n1)CCCC3	–	–	–	–	–	·	·	·	·	·	·
CC(C)c1ccc2[nH]c3c(c2c1)[C@@H]1CCN2C(=O)CCC[C@H](C3)[C@H]12	–	–	–	–	–	·	·	·	·	·	·
COC(=O)c1ccc(C(=S)N2CCCCC2)cc1	–	–	–	–	–	·	·	·	·	·	·
CN1CCC(OC(=O)COc2ccc(Br)cc2)CC1	–	–	–	-5.5	–	–	–	13%	–	–	·
COc1ccc(-c2sc(Nc3ccccc3)n[n+]2-c2ccc(F)cc2)c(C)c1C	–	–	–	-5.38	–	–	–	–	63.0%	–	–
O=C(CCCSc1nnc(-c2cccs2)n1CC1CCCO1)c1ccccc1 (stereo unspecified)	–	–	–	-5.2	–	186%	–	34%	–	–	·
COc1cccc(C(=O)NCC(c2ccco2)N2CCOCC2)c1 (stereo unspecified)	–	–	–	–	–	·	·	·	·	·	·
CCN1C(=O)[C@H]2[C@@H](c3ccc(-c4ccccc4)cc3)N3CCCC[C@@]3(C(=O)OC)[C@H]2C1=O	–	–	–	–	–	·	·	·	·	·	·
COc1ccc(C2(c3ccc(OC)cc3)NC(=O)NC2=O)cc1	–	–	–	–	–	·	·	·	·	·	·
Cc1ccc2nc3c(cc(S(=O)(=O)c4ccccc4)c(=N)n3Cc3ccco3)c(=O)n2c1	–	–	–	-5.46	–	–	–	–	–	–	–
CCCCn1c(NCc2ccc3c(c2)OCO3)nc2ccccc21	–	–	–	-5.2	–	–	–	–	88%	40%	–
CC12CCC(=O)N1C(C(=O)Nc1cc(C(F)(F)F)ccc1N1CCOCC1)CS2 (stereo unspecified)	–	–	–	-5.5	–	–	–	–	–	–	–
OCCNc1c2ccccc2nc2ccccc12	–	–	–	-9.5	–	-233%	–	-38%	46%	56%	–
CCNC(=O)c1cc2c(=O)n3cccc(C)c3nc2n(Cc2ccc(C)cc2)c1=N	–	–	–	-6.1	–	-146%	–	-28%	40%	–	–
O=C(NCC1CCCO1)C(=O)N/N=C/c1ccc(OCc2ccccc2Cl)cc1 (stereo unspecified)	–	–	–	–	–	·	·	·	·	·	·
COc1ccc(C(=O)N2CCOC2CNC(=O)C(=O)NCCc2ccc(OC)c(OC)c2)cc1 (stereo unspecified)	–	–	–	–	–	·	·	·	·	·	·
